{
  "source": "ChEMBL document CHEMBL3853360",
  "about": "“Combined Interactions with I1-, I2-Imidazoline Binding Sites and α2-Adrenoceptors To Manage Opioid Addiction” (ACS Med Chem Lett, 2016)",
  "key": {"[1]": {"biological_target": "T1, Adrenergic receptor alpha-2 (Rattus norvegicus, UniProt P22086+P19328+P22909)", "T1 sequence (P22086 whole entry)": "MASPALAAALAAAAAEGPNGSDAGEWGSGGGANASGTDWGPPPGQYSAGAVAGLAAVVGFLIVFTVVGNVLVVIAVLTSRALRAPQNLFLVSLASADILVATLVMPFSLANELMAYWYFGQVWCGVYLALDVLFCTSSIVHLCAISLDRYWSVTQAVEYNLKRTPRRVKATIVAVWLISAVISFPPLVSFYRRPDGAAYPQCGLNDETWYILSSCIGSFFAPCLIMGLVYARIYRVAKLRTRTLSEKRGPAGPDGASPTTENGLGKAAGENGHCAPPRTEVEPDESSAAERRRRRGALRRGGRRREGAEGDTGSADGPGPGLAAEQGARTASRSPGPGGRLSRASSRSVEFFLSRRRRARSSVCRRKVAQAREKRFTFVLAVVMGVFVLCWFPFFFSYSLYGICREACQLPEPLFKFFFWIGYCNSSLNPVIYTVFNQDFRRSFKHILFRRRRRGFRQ", "T1 sequence (P19328 whole entry)": "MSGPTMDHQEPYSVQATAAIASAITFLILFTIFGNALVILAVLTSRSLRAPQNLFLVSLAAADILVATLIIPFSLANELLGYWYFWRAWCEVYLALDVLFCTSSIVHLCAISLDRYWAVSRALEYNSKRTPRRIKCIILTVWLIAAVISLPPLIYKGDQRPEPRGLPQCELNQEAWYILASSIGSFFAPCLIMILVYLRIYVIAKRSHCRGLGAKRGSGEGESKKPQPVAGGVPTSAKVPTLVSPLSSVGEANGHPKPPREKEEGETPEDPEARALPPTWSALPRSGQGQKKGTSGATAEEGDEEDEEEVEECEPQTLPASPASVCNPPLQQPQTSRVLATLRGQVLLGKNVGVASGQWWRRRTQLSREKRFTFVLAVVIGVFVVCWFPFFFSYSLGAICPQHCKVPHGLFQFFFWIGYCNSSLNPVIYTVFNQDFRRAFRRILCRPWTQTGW", "T1 sequence (P22909 whole entry)": "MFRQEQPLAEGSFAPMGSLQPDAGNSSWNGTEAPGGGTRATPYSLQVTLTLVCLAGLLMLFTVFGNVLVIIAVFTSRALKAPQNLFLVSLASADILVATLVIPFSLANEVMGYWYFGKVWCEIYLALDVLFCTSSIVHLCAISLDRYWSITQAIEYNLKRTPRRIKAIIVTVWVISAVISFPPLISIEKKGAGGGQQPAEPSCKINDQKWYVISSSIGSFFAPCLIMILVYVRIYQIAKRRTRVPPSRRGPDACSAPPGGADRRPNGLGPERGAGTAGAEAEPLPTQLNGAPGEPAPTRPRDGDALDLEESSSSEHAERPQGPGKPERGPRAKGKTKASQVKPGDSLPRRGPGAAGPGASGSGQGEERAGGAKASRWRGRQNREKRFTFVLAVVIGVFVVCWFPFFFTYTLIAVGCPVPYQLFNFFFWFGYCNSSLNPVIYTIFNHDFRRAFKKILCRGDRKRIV", "assay": "Displacement of [3H]-RX 821002 from alpha2-AR in Sprague-Dawley rat brain membranes after 30 mins by liquid scintillation counting", "type": "cell membranes, Membrane", "outline": "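Radioligand competition binding with pKi determined by displacement. I1 sites: [125I]-p-iodoclonidine on rat kidney membranes. I2 sites: [3H]-2-BFI on rat brain membranes. α2-ARs: [3H]-RX821002 on rat brain membranes.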"}, "[2]": {"biological_target": "T2, Alpha-2B adrenergic receptor (Homo sapiens, UniProt P18089)", "T2 sequence (P18089 whole entry)": "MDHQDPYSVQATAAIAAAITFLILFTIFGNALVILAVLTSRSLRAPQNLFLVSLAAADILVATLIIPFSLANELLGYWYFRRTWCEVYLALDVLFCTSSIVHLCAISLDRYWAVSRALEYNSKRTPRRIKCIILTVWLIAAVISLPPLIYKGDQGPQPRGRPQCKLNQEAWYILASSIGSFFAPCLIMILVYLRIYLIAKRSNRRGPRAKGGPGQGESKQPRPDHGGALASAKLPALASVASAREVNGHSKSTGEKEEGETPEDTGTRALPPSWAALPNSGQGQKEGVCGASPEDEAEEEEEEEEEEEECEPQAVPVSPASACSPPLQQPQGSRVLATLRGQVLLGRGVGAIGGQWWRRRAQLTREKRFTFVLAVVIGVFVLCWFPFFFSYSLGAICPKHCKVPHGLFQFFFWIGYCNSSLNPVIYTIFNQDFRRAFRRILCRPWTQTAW", "assay": "Agonist activity at human alpha2b-AR expressed in CHO cells assessed as rate of acidification after 240 mins by cytosensor microphysiometric analysis", "type": "cell-based", "outline": "(§1)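 Functional assay in CHO cells stably expressing a single human α2-AR subtype (α2A, α2B or α2C), read on a Cytosensor microphysiometer. Outputs are pEC50, intrinsic activity and, for antagonism, pKb. Intrinsic activity is expressed as a fraction of the full agonist (−)-noradrenaline, set at 1. Values are mean ± SEM of 3–5 separate experiments.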"}, "[3]": {"biological_target": "T3, Alpha-2B adrenergic receptor (Homo sapiens) (UniProt P18089)", "T3 sequence (whole entry)": "T2 sequence (P18089 whole entry)", "assay": "Agonist activity at human alpha2b-AR expressed in CHO cells assessed as rate of acidification after 240 mins by cytosensor microphysiometric analysis relative to (-)-noradrenaline", "type": "cell-based", "outline": "as §1"}, "[4]": {"biological_target": "T4, Alpha-2C adrenergic receptor (Homo sapiens) (UniProt P18825)", "T4 sequence (whole entry)": "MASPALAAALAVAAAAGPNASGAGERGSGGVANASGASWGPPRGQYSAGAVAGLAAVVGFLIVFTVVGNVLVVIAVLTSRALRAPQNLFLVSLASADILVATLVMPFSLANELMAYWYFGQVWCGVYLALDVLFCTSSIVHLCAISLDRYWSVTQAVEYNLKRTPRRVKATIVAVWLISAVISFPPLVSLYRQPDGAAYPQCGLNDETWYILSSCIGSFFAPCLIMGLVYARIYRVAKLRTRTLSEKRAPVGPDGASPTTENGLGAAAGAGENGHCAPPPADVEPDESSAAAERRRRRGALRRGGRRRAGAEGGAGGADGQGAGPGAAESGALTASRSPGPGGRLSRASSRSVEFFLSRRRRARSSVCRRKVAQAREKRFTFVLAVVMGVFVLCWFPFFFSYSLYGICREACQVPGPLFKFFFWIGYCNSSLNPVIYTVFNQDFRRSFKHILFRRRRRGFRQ", "assay": "Agonist activity at human alpha2c-AR expressed in CHO cells assessed as rate of acidification after 240 mins by cytosensor microphysiometric analysis relative to (-)-noradrenaline", "type": "cell-based", "outline": "as §1"}, "[5]": {"assay": "Reduction in morphine dependence expression in CD1 mouse assessed as inhibition of naloxone-precipitated jumping at 5 mg/kg, ip administered acutely 15 mins prior to naloxone challenge relative to control", "type": "functional, organism-based"}, "Mus musculus": {"test_system": "Mus musculus", "assay": "Reduction in morphine dependence acquisition in CD1 mouse assessed as inhibition of naloxone-precipitated teeth chattering frequency at 5 to 10 mg/kg, ip administered 15 mins prior to each morphine challenge relative to control", "type": "functional", "outline": "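Mice received i.p. test compound (5 or 10 mg/kg) 15 min before each of repeated morphine injections, with vehicle and morphine-only controls. Withdrawal was then precipitated with naloxone. Jumping frequency and somatic signs (rearing, forepaw tremor, teeth chattering; summed frequency) were scored and compared with the morphine group. Data are mean ± SEM of 6–10 animals.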"}},
  "data": [
    {"smiles": "Cc1ccccc1NCC1=NCCN1", "values": [
      {"measurement": "pKi", "setting": "[1]", "result": 7.73},
      {"measurement": "EC50", "setting": "[2]", "result": 3.16, "unit": "µM"},
      {"measurement": "Intrinsic activity", "setting": "[3]", "result": 0.4},
      {"measurement": "Intrinsic activity", "setting": "[4]", "result": 0.8},
      {"measurement": "inhibition", "setting": "[5]", "result": 96, "unit": "%"},
      {"measurement": "inhibition (INH)", "setting": "Mus musculus", "result": 80, "unit": "%"}
    ]}
  ]
}
